Measured values as given in ChEMBL document CHEMBL4480436, “Lead optimization of selective tubulin inhibitors as anti-trypanosomal agents” (Bioorg Med Chem, 2019).

What was measured:
[1] = tested on: RAW264.7; experiment: Cytotoxicity against mouse RAW264.7 cells after 48 hrs by MTT assay; format: cell-based; settings: RAW264.7, 48 h
How it was run: (§1)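 Cells kept in RPMI1640 with 10% heat-inactivated FBS, 2 mM L-glutamine, 1 mM pyruvate, pen-strep, 37 °C, 5% CO2. 3000 cells/well seeded 24 h, then exposed to graded concentrations (DMSO ≤0.1% final) for 48 h. Then 0.5 mg/mL MTT 3 h at 37 °C, DMSO solubilization, absorbance 570 nm. Quadruplicate data fitted to dose–response curves for IC50.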

[2] = Selectivity index, ratio of IC50 for HEK293 cells to IC50 for Trypanosoma brucei brucei Lister 427; format: toxicity; settings: human, read-out: Ratio IC50
How it was run: (§2)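 Ratio of mammalian MTT IC50 (48 h) to T. brucei MTS IC50 (48 h), both from quadruplicate dose–response fits.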

[3] = tested on: Trypanosoma brucei brucei; experiment: Antiparasitic activity against Trypanosoma brucei brucei Lister 427 assessed as reduction in parasite viability after 48 hrs by MTS assay; format: functional, organism-based; settings: Lister 427, 48 h
How it was run: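 Bloodstream-form Lister 427 grown in HMI-9 with 10% FBS, 37 °C, 7.5% CO2. 5000 cells/well exposed to graded concentrations with 0.1% DMSO for 48 h at 37 °C. MTS/PMS reagent then added, 3 h at 37 °C, formazan read at 490 nm. Quadruplicate data normalized and fitted to dose–response curves for IC50 (Mean ± S.D.).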

[4] = Selectivity index, ratio of IC50 for mouse RAW264.7 cells to IC50 for Trypanosoma brucei brucei Lister 427; format: toxicity; settings: read-out: Ratio IC50; how it was run: as §2
[5] = tested on: HEK293; experiment: Cytotoxicity against HEK293 cells after 48 hrs by MTT assay; format: cell-based; settings: Homo sapiens, HEK293, 48 h; how it was run: as §1

Row | SMILES | IC50 [3] [µM] | IC50 [1] [µM] | selectivity ratio [2] | selectivity ratio [4] | IC50 [5] [µM]
1 | Cc1cc(NC(=O)c2ccc(Cl)cc2)ccc1NS(C)(=O)=O | > 62.5 | 69 | < 1 | < 2 | 50.3
2 | Cc1cc(NC(=O)c2ccc(C#N)cc2)ccc1NS(C)(=O)=O | > 62.5 | 171 | < 1 | < 3 | 43.5
3 | Cc1cc(NC(=O)c2cccc(C(F)(F)F)c2)ccc1NS(=O)(=O)C(F)(F)F | 21.7 | 8.72 | 6 | < 1 | 131
4 | COc1cc(NC(=O)c2ccc(C#N)cc2)ccc1NS(=O)(=O)C(F)(F)F | 9.48 | > 250 | > 26 | > 26 | > 250
5 | O=C(Nc1ccc(NS(=O)(=O)C(F)(F)F)c(Cl)c1)c1ccc(Cl)c([N+](=O)[O-])c1 | 47.6 | 31.7 | 5 | 1 | 228
6 | CCS(=O)(=O)Nc1ccc(NC(=O)c2cccc(C(F)(F)F)c2)cc1C | 35.3 | 114 | 6 | 3 | 210
7 | COc1cc(NC(=O)c2cc(C(F)(F)F)cc(C(F)(F)F)c2)ccc1NS(=O)(=O)C(F)(F)F | > 62.5 | > 250 | – | – | > 250
8 | CCS(=O)(=O)Nc1ccc(NC(=O)c2ccc(Cl)c([N+](=O)[O-])c2)cc1OC | > 62.5 | 5.66 | < 2 | < 1 | 63.6
9 | CS(=O)(=O)Nc1ccc(NC(=O)c2cc(C(F)(F)F)cc(C(F)(F)F)c2)cc1F | 23.7 | 125 | > 11 | 5 | > 250
10 | O=C(Nc1ccc(NS(=O)(=O)C(F)(F)F)c(F)c1)c1ccc(Cl)cc1 | > 62.5 | 8.27 | < 2 | < 1 | 79
11 | CS(=O)(=O)Nc1ccc(NC(=O)c2cccc(C(F)(F)F)c2)cc1F | > 62.5 | 32.3 | – | < 1 | > 250
12 | CCS(=O)(=O)Nc1ccc(NC(=O)c2cccc(C(F)(F)F)c2)cc1Cl | 7.81 | 62.4 | 20 | 8 | 159
13 | COc1cc(NC(=O)c2ccc(Cl)cc2)ccc1NS(=O)(=O)C(F)(F)F | 45.6 | 108 | > 5 | 2 | > 250
14 | COc1cc(NC(=O)c2cccc(C(F)(F)F)c2)ccc1NS(C)(=O)=O | > 62.5 | 84.8 | – | < 2 | > 250
15 | CCS(=O)(=O)Nc1ccc(NC(=O)c2ccc(Cl)cc2)cc1Cl | 19.1 | > 250 | > 13 | > 13 | > 250
16 | CCS(=O)(=O)Nc1ccc(NC(=O)c2ccc(Cl)c([N+](=O)[O-])c2)cc1Cl | 2.21 | 125 | 29 | 57 | 63.8

Row | SMILES | IC50 [3] [µM] | IC50 [1] [µM] | selectivity ratio [2] | selectivity ratio [4] | IC50 [5] [µM]
17 | CS(=O)(=O)Nc1ccc(NC(=O)c2ccc(C#N)cc2)cc1Cl | > 62.5 | > 250 | – | – | > 250
18 | CCS(=O)(=O)Nc1ccc(NC(=O)c2cc(C(F)(F)F)cc(C(F)(F)F)c2)cc1OC | 11.6 | > 250 | > 22 | > 22 | > 250
19 | N#Cc1ccc(C(=O)Nc2ccc(NS(=O)(=O)C(F)(F)F)c(Cl)c2)cc1 | 11 | > 250 | > 23 | > 23 | > 250
20 | CCS(=O)(=O)Nc1ccc(NC(=O)c2ccc(Cl)cc2)cc1OC | > 62.5 | 60.1 | – | < 1 | > 250
21 | COc1cc(NC(=O)c2cc(C(F)(F)F)cc(C(F)(F)F)c2)ccc1NS(C)(=O)=O | > 62.5 | > 250 | < 1 | – | 42
22 | Cc1cc(NC(=O)c2ccc(Cl)cc2)ccc1NS(=O)(=O)C(F)(F)F | 37.2 | – | 5 | 1 | 200
23 | CCS(=O)(=O)Nc1ccc(NC(=O)c2ccc(Cl)c([N+](=O)[O-])c2)cc1C | 19.4 | 141 | 7 | 7 | 144
24 | CCS(=O)(=O)Nc1ccc(NC(=O)c2cccc(C(F)(F)F)c2)cc1OC | 35.7 | 84.8 | > 7 | 2 | > 250
25 | O=C(Nc1ccc(NS(=O)(=O)C(F)(F)F)c(Cl)c1)c1cccc(C(F)(F)F)c1 | > 62.5 | 55.8 | < 4 | < 1 | 210
26 | COc1cc(NC(=O)c2ccc(Cl)c([N+](=O)[O-])c2)ccc1NS(C)(=O)=O | > 62.5 | > 250 | < 3 | – | 164
27 | O=C(Nc1ccc(NS(=O)(=O)C(F)(F)F)c(F)c1)c1cccc(C(F)(F)F)c1 | 47.4 | 34.4 | 3 | 1 | 152
28 | CCS(=O)(=O)Nc1ccc(NC(=O)c2ccc(C#N)cc2)cc1Cl | 38 | 226 | > 7 | 6 | > 250
29 | O=C(Nc1ccc(NS(=O)(=O)C(F)(F)F)c(F)c1)c1ccc(Cl)c([N+](=O)[O-])c1 | 16.8 | 188 | 12 | 11 | 194
30 | CS(=O)(=O)Nc1ccc(NC(=O)c2ccc(C#N)cc2)cc1F | > 62.5 | > 250 | – | – | > 250
31 | CCS(=O)(=O)Nc1ccc(NC(=O)c2ccc(C#N)cc2)cc1OC | > 62.5 | 66.4 | – | < 2 | > 250
32 | CCS(=O)(=O)Nc1ccc(NC(=O)c2ccc(C#N)cc2)cc1C | > 62.5 | 109 | – | < 2 | > 250

The next lines start with results.

Row | IC50 [3] [µM] | SMILES | IC50 [1] [µM] | selectivity ratio [2] | selectivity ratio [4] | IC50 [5] [µM]
33 | > 62.5 | CCS(=O)(=O)Nc1ccc(NC(=O)c2ccc(Cl)cc2)cc1C | 68.7 | < 3 | < 2 | 125
34 | > 62.5 | COc1cc(NC(=O)c2ccc(C#N)cc2)ccc1NS(C)(=O)=O | > 250 | – | – | > 250
35 | > 62.5 | CS(=O)(=O)Nc1ccc(NC(=O)c2ccc(Cl)cc2)cc1F | 22.2 | < 4 | < 1 | 216
36 | 16.7 | Cc1cc(NC(=O)c2cccc(C(F)(F)F)c2)ccc1NS(C)(=O)=O | 110 | 12 | 7 | 194
37 | 9.39 | O=C(Nc1ccc(NS(=O)(=O)C(F)(F)F)c(F)c1)c1cc(C(F)(F)F)cc(C(F)(F)F)c1 | 112 | 17 | 12 | 164
38 | 7.57 | Cc1cc(NC(=O)c2ccc(Cl)c([N+](=O)[O-])c2)ccc1NS(C)(=O)=O | 108 | 10 | 14 | 73.1
39 | > 62.5 | Cc1cc(NC(=O)c2ccc(Cl)c([N+](=O)[O-])c2)ccc1NS(=O)(=O)C(F)(F)F | 89.8 | – | < 2 | > 250
40 | 14.1 | COc1cc(NC(=O)c2ccc(Cl)c([N+](=O)[O-])c2)ccc1NS(=O)(=O)C(F)(F)F | > 250 | > 18 | > 18 | > 250
41 | 43 | COc1cc(NC(=O)c2cccc(C(F)(F)F)c2)ccc1NS(=O)(=O)C(F)(F)F | 75.2 | > 6 | 2 | > 250
42 | > 62.5 | CCS(=O)(=O)Nc1ccc(NC(=O)c2ccc(Cl)cc2)cc1F | 152 | < 1 | < 3 | 53.4
43 | 33.9 | CCS(=O)(=O)Nc1ccc(NC(=O)c2cccc(C(F)(F)F)c2)cc1F | 119 | 3 | 4 | 94.8
44 | > 62.5 | CS(=O)(=O)Nc1ccc(NC(=O)c2ccc(Cl)cc2)cc1Cl | 79.9 | < 3 | < 2 | 167
45 | > 62.5 | CS(=O)(=O)Nc1ccc(NC(=O)c2cccc(C(F)(F)F)c2)cc1Cl | > 250 | – | – | > 250
46 | > 62.5 | COc1cc(NC(=O)c2ccc(Cl)cc2)ccc1NS(C)(=O)=O | 70 | – | < 2 | > 250
47 | > 62.5 | Cc1cc(NC(=O)c2ccc(C#N)cc2)ccc1NS(=O)(=O)C(F)(F)F | 135 | – | < 3 | > 250
